MT stabilizer: microtubule stabilizers in HeLa cells. HeLa tubulin immunostaining HCS, 24 h; share of cells brighter than vehicle mean+2SD. % tubulin-high responders, % at 10 µM. 0.83% of 200,000 active;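 active means plate Z-score above 3 for both tubulin-high and condensed-nucleus cell shares, with cell loss under 80%, at 10 µM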;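 further: anti alpha tubulin signal scored within the nucleus-defined area of each cell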
IEC-6 cytotox: IEC-6 cytotoxicity, counter-screen for KLF5 inhibitors; AID 1825; luminescence viability; 0.78% of 290,000 active; inhibition, % at 5 µM; in the data active means inhibition above about 22%;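 further: 0% = plate median of test compound wells and 100% = cytotoxic reference compound wells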
b-catenin transl: alters nuclear translocation of beta-catenin in HeLa cells | nuclear translocation activity, % at 5 µM | AID 1665 | immunofluorescence imaging | 0.3% of 190,000 active;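 active means nuclear translocation activity above 50% at 5 µM, with a well cell count of 50 or more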;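 further: per-cell ratio of nuclear to cytoplasmic median beta-catenin stain intensity; plate controls were DMSO negative control for no effect and GSK-3 inhibitor IX positive control for full effect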
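System: Human HeLa cells, endogenous beta-catenin | Compound dosing: 5 µM primary, 0.02–20 µM confirmation | Timing: 24 h compound exposure at 37°C, 5% CO2 | Measured by: Fluorescence imaging of beta-catenin antibody stain plus DAPI | Read-out basis: % activation of per-cell nuclear versus cytoplasmic median beta-catenin signal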
APP 5UTR inh: APP translation inhibition | SH-SY5Y APP 5'UTR-luciferase reporter, luminescence | inhibition, % at 2 µM | 0.82% of 190,000 active;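 active means inhibition above a set limit, derived from the sample mean plus 3 SD, cut at about 45% in these data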
Ba/F3 V617F tox: lowers viability of Ba/F3 cells expressing EpoR and JAK2V617F; ATP luminescence; inhibition, % at 5.6 µM; 1.1% of 220,000 active;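 active means inhibition above the campaign mean plus 3 SD over all tested compounds, cut at about 24% in these data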;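 further: cytokine-independent growth of Ba/F3 cells driven by EpoR plus mutant JAK2; 0% = DMSO-treated cells and 100% = JAK inhibitor I control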
BaF3 parental: counter-screen for JAK2V617F inhibitors: parental Ba/F3 viability inhibitors; 1.1% of 220,000 active; inhibition, % at 5.6 µM; CellTiter-Glo ATP luminescence;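 active means inhibition above a per-campaign cutoff, the mean inhibition of all tested compounds plus 3 SD, cut at about 27% in these data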;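 further: 0% = DMSO wells and 100% = JAK Inhibitor I control wells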
* marks the source's active call; other numbers are inactive results; x = no result given. Only some compounds are listed: those with a hit (about 2.2% of all), similar ones and a draw of the others.

SMILES	MT stabilizer	IEC-6 cytotox	b-catenin transl	APP 5UTR inh	Ba/F3 V617F tox	BaF3 parental
O=C(/C=C/c1ccco1)Nc1nnc(-c2ccco2)s1	8.2*	4	12	-35	-3	1
C=CCn1c(SCC(=O)NC2CCCC2)nc2c([nH]c3ccccc32)c1=O	x	2	x	x	x	x
CN(CC(=O)Nc1ccccc1Br)C(=O)CNC(=O)c1ccc(Oc2ccccc2)cc1	x	4	x	x	x	x
CN(CCCC1CCCC1)C(=O)CC1C(=O)NCCN1Cc1ccc(F)cc1 (stereo not given)	x	-11	x	x	x	x
COc1ccccc1NS(=O)(=O)c1ccc2c(c1)CCN2C(=O)CCC(=O)O	x	3	x	x	x	x
Cc1c(Cl)cccc1N=C(N)N=C(N)N	3	3	0	6	2	81*
COc1ccc(S(=O)(=O)n2c(C)nc3ccccc32)cc1C	x	4	x	x	x	x
C#CC[N+](CC)(CC)CC#Cc1cccc(Cl)c1	2	3	x	-1	73*	66*
Fc1cccc(F)c1-n1c(CN2CCOCC2)csc1=S	2	-1	0	15	-2	6
CC(=O)Nc1ccc(NC2=C(Cl)C(=O)c3ccccc3C2=O)cc1	3	3	2	89*	-3	2
CCOc1ccc(C(C)=O)cc1CSC(=N)N	3	-2	0	19	0	7
COc1cc2c(cc1OC)C(C)N(C(C)=O)CC2 (stereo not given)	3	2	1	-1	-4	3
Cc1ccc(CCNC(=O)CSCc2ccc(F)cc2)cc1	x	5	x	x	x	x
COC(=O)c1[nH]c2cccc(OC)c2c1NC(=O)CCN1CCC(C)CC1	7	4	-2	10	3	1
COc1ccccc1NC(=O)Cn1nc(-c2ccncc2)nc1SCC(=O)NC1CCCC1	11*	-6	-1	15	-4	7
Cc1ccccc1CNc1ncnc2cc(Cl)ccc12	x	9	x	x	x	x
COc1cc(NCCCC(C)N)c2ncccc2c1 (stereo not given)	3	16	x	3	41*	36*
O=C(O)/C=C/S(=O)(=O)c1ccc2ccccc2c1	x	-4	0	x	-4	1
CCOCC(O)CNc1ccccc1 (stereo not given)	3	1	-2	1	0	8
CCCCn1c(CN(C)Cc2ccccc2)nc2c1c(=O)n(C)c(=O)n2C	2	8	-1	-7	7	29*
O=C(CCn1c(=S)[nH]c2ccccc2c1=O)NCCc1ccc(Cl)cc1	3	-10	1	-5	-2	3
CCCCCNC1=CC(=O)CC(c2ccccc2)C1 (stereo not given)	47*	3	x	8	0	5
CCN1CCN(CCCNC(=O)c2ccc(CS(=O)c3ccc(Br)cc3)o2)CC1 (stereo not given)	x	-6	x	x	x	x
O=C(N/N=C/c1ccc(OC(=O)c2cccs2)cc1)c1ccccn1	x	-8	x	x	x	x
CCn1c2c(c(=N)c3c1CCC3)CCC2	5	0	-1	-2	12	28*
SMILES	MT stabilizer	IEC-6 cytotox	b-catenin transl	APP 5UTR inh	Ba/F3 V617F tox	BaF3 parental
CCN1CCN(CCCN(Cc2ccco2)C(=S)Nc2ccc(Cl)c(C)c2)CC1	6	5	-4	-8	38*	28*
O=C(N/N=C/c1cccc2ccccc12)c1n[nH]c2c1CCCC2	31*	2	9	74*	-2	9
O=C(Nc1ccccc1N1CCCCC1)c1ccc(-c2ccc(Cl)cc2)o1	29*	-1	64*	84*	-2	-2
CCOC(=O)c1ccc(NC2c3ccccc3C(=O)N2c2cccnc2)cc1 (stereo not given)	3	20	0	-50	20	27*
COc1cc(C2C(C#N)=C(N)Oc3cc(O)ccc32)cc(OC)c1OC (stereo not given)	21*	0	x	94*	-2	1
N#C/C(=C\c1ccc(OCc2ccc(C(=O)O)cc2)cc1)C(=O)N1CCOCC1	2	0	2	56*	2	8
Cc1ccc(NS(=O)(=O)c2cccc(C(=O)NCC(c3ccco3)N3CCCCC3)c2)cc1 (stereo not given)	x	7	x	x	x	x
CC(=O)Nc1cccc(C(=O)Nc2ccccc2N2CCOCC2)c1	32*	-4	-4	-3	-2	-2
CCN(CC)S(=O)(=O)c1ccc(N/N=C/c2cc(OC)ccc2O)nc1	1	16	-3	74*	82*	54*
CCCCn1c(=N)n(CC(O)COc2cccc(C)c2)c2ccccc21 (stereo not given)	6	7	-8	-5	17	40*
CCOc1cccc(OCCCCN2CCOCC2)c1	5	-2	0	-18	2	4
CCOC(=O)c1cc(CC)sc1NC(=O)c1cc([N+](=O)[O-])ccc1N1CCOCC1	14	-6	59*	-14	-3	-1
Cc1c(Cc2ccccc2)c(=O)oc2cc(O)ccc12	x	0	2	x	-2	2
Cc1cccc(NC(=S)N/N=C/c2c[nH]c3ccccc23)c1	14*	12	x	86*	-5	-1
COc1ccc(Nc2oc(COc3ccc(Cl)cc3)nc2C#N)cc1	3	-2	x	-4	3	2
CCN(CC(=O)NC(C)(C)C)Cc1cc(=O)n2c(-c3ccccc3)csc2n1	x	-2	x	x	x	x
Cc1nc(-c2ccccc2)cc(N2CCCC2)n1	1	8	-1	-1	-1	0
CCCc1nc2c(=O)n(C)c(=O)nc-2n(C)n1	20*	19	3	30	73*	85*
O=C(Nc1ccc(N2CCCCCC2)cc1)c1ccccc1Cl	11*	11	32	-107	9	3
O=Cc1ccc(O)c2ncccc12	x	100*	1	x	8	53*
CCN(CC)S(=O)(=O)c1cc(NC(=O)C(=O)c2c(-c3ccccc3)cc3ccccn23)ccc1C	2	-2	-1	93*	-3	2
CCc1n(CC(O)COCc2ccccc2)c2ccccc2[n+]1C (stereo not given)	3	-3	1	-7	38*	49*
O=C(N/N=C/c1ccc2c(c1)OCO2)c1ccc2ccccc2n1	4	2	2	-24	-4	1
COc1cc(NC(=O)Cn2ncc(Cl)c(Cl)c2=O)c(C)cc1[N+](=O)[O-]	14	3	6	95*	74*	73*
CN(Cc1ccccc1C#N)S(=O)(=O)c1cccs1	x	4	x	x	x	x
CCOC(=O)c1oc2ccccc2c1NC(=O)c1cccc(OC)c1OC	34*	-2	-1	-2	-4	5
